Results of several laboratories.
Each line is one published result; the experiments were not run side by side.
Organism: Aspergillus niger
Read-out: microbial growth

SMILES	assay	system	setting	endpoint	result
Oc1ccc(Br)cc1-c1nc2ccccc2[nH]1	–	ATCC16404	–	MIC	512 µg/mL
Clc1ccccc1C(c1ccccc1)(c1ccccc1)n1ccnc1	disc diffusion	–	100 µg/mL	inhibition zone	18 mm
Cc1cc(=O)[nH]n1C(=O)c1ccc(-n2c(C)ccc2C)cc1	broth dilution	ATCC6275	–	MIC	250 µg/mL
O=C1NN=C(N=Cc2ccccc2)C1=NNn1c(-c2ccccc2)nc2ccccc2c1=O	broth dilution	–	–	MIC	57.1 µM
Cc1ccc2nc(-c3cc(Br)ccc3O)[nH]c2c1	–	ATCC16404	–	MIC	256 µg/mL
Clc1ccccc1C(c1ccccc1)(c1ccccc1)n1ccnc1	disc diffusion	–	20000 µg/mL	inhibition zone	25 mm
CC1=NN(CNC(=O)c2ccccc2)C(=O)C1=NNn1c(-c2ccccc2)nc2ccccc2c1=O	broth dilution	–	–	MIC	104 µM
Cc1ccc(C)n1-c1ccc(-c2nnc(-c3ccc(O)cc3)[nH]2)cc1	broth dilution	ATCC6275	–	MIC	31.2 µg/mL
O=C1NN=C(N=Cc2ccc(O)cc2O)C1=NNn1c(-c2ccccc2)nc2ccccc2c1=O	broth dilution	–	–	MIC	107 µM
Cc1ccc2nc(-c3ccco3)n(Cc3ccccc3)c2c1	–	ATCC16404	–	MIC	512 µg/mL
Cc1ccc(C)n1-c1ccc(-c2nnc(S)s2)cc1	broth dilution	ATCC6275	–	MIC	125 µg/mL
CC1=NN(CNC(=O)c2ccccn2)C(=O)C1=NNn1c(-c2ccccc2)nc2ccccc2c1=O	broth dilution	–	–	MIC	104 µM
Cc1ccc2nc(-c3ccc(Cl)c(Cl)c3)[nH]c2c1	–	ATCC16404	–	MIC	32 µg/mL
Cc1ccc(C)n1-c1ccc(-c2n[nH]c(=S)[nH]2)cc1	broth dilution	ATCC6275	–	MIC	> 500 µg/mL
O=C(O)c1cn(C2CC2)c2cc(N3CCNCC3)c(F)cc2c1=O	broth dilution	–	–	MIC	25.5 µM
Cc1ccc(C)n1-c1ccc(-c2nnc(-c3ccc(Br)cc3)[nH]2)cc1	broth dilution	ATCC6275	–	MIC	4 µg/mL
CSc1ccc(-c2nc3ccc(C)cc3[nH]2)cc1	–	ATCC16404	–	MIC	64 µg/mL
